The record followed here is ChEMBL document CHEMBL4513216, “Probing the Open Global Health Chemical Diversity Library for Multistage-Active Starting Points for Next-Generation Antimalarials” (ACS Infect Dis, 2020).

The structures appear in SMILES notation.

The data set is described as follows: Toxicity liver stage against HepG2, at 10uM. The format is cell-based. Further details: test concentration 10 uM, cell line HepG2-A16-CD81EGFP. The settings on record: human, HepG2-A16-CD81EGFP cells; read-out: INHIBITION
The method, boiled down: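 Uninfected HepG2-A16-CD81EGFP cells, 3 × 10^3 per well, 1536-well, plated on prespotted compound at 10 μM final, parasite-free screening media added to match infected plates; puromycin 10 μM positive, DMSO 0.5% negative; run in parallel with 48 h PbLuc assay at 37 °C, 5% CO2; viability by CellTiter-Glo luminescence, normalized to controls.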
Turning to `CC(C)Oc1ccc(CNC(=O)C2CCC(=O)N2)cn1` (stereo not drawn), the cytotoxicity at 10 µM was determined as 10.5%.
Turning to `CCOC(=O)N1CC(=O)N(Cc2ccc(OC)cc2)CC(O)C1` (stereo not drawn), the cytotoxicity at 10 µM was -2.67%.
In the case of `CC(Cn1ccnc1)NC(=O)C1(c2ccccc2)CC1` (stereo not drawn), the cytotoxicity at 10 µM was -5.74%.
`Cc1ccc(CN(C)C(=O)CN2CCCC2Cn2cncn2)cc1` (stereo not drawn): the cytotoxicity at 10 µM is 7.84%.
Then `CCC(C)C(=O)NCCCn1nc(C)cc1C` (stereo not drawn), with 0.0879%; and `CN(C)C(=O)N1CCn2c(Cn3cccn3)cnc2C1`, with -76.7%.
Then `CC(C)CCNc1c(C#N)c2c(c3nncn13)CN(C)CC2`, with 9.26%; and `CN(c1ncccc1CNC(=O)c1cscn1)C1CCCCC1`, with 1.86%.
Take `Cc1cc(C)nc(NC(=O)C(C)Oc2ccc3c(c2)OCO3)n1` (stereo not drawn): the cytotoxicity at 10 µM is -9.9%.
Then `CC1=N[C@@]2(CC[C@@H]3CN(C(=O)Nc4ccc(F)cc4)C[C@@H]32)C(=O)N1C`, with 8.1%.
Regarding `O=C(c1cc(-c2ccccc2)nc2onc(C3CC3)c12)N1CC[C@H](O)C1`, the cytotoxicity at 10 µM was -36.7%.
For the compound `OCC1(NCc2cccc(-n3cccn3)c2)CCOCC1`, the cytotoxicity at 10 µM was -139%.
Then `Cc1cn2c(=O)c(-c3ccnc(N4CCC[C@@H]4CO)n3)cnc2s1`, with -9.52%; and `COc1ccc(-n2cccn2)c(CN2CCC3(CCCNC3)C2)c1` (stereo not drawn), with -1.09%.
Regarding `CN(CC(=O)N1CCN(c2cnccn2)CC1)c1ccc(Cl)cn1`, the cytotoxicity at 10 µM is -0.487%.
Next, `CCCC(=O)NCc1ccc(N2CCCCC2)cc1`: 3.54%; `COC(=O)CC1CCN(C(=O)c2ccc(-n3nnnc3C)cc2)CC1`: -6.72%; `CCOC(=O)Cn1cccc(S(=O)(=O)N2CCCC2)c1=O`: 13.4%.
Then `CN(C)C(=O)Cc1ccccc1NCc1cc(C#N)ccc1F`, with 48.1%; and `Cc1ccc(C)c(C(=O)N2CCN(C(=O)Cc3ccccn3)CC2)c1`, with -15.1%.
Then `Cc1ccc(CNc2ccc(N3CCC(CO)CC3)cn2)o1`, with 19.1%.
As for `Cc1nc(C2NC3(CCCC3)C(=O)N2CC2CC2)cs1` (stereo not drawn), the cytotoxicity at 10 µM is -6.09%.
Take `Cn1cnnc1SCCCNC(=O)Nc1ncccn1`: the cytotoxicity at 10 µM was 0.252%.
On to `COC(=O)c1cccn1C1CCN(Cc2cnc3ccccn23)CC1`, for which the cytotoxicity at 10 µM was -8.86%.
Next, `Cc1nn(C)c(C)c1CC(=O)N1CCCC(CNS(C)(=O)=O)C1` (stereo not drawn): 3.3%.
Then `CC(NC(=O)CCNC(=O)c1ccoc1)c1ccccc1` (stereo not drawn), with 5.66%.
As for `CCc1ccc(CN2CCC3(CC2)CNC(=O)CO3)o1`, the cytotoxicity at 10 µM was -16.5%.
Then `O=C1N(Cc2ccccn2)C[C@H]2CN(C3CCC3)CCN12`, with -4.81%.
Then `Cn1cc(CN2CC[C@H]3O[C@H](C(=O)Nc4cnccn4)CC[C@H]32)cn1`, with -135%; and `COc1ccc(OC)c(NC(=O)N2CCCC2c2ccco2)c1` (stereo not drawn), with -6.57%.
Next, `Cc1nc(Cn2cc(I)cc(C)c2=O)oc1C`: 0.939%.
As to `COCC(=O)N1CC[C@H]2N(C)CC[C@@]2(C(=O)Nc2ccccc2)CC1`, the cytotoxicity at 10 µM is 3.48%.
Then `CC(C)CC(NC(=O)Nc1ccc(F)c(Cl)c1)C(=O)O` (stereo not drawn), with 8.19%.
Then `COCCCNC(=O)CN(C)C(C)c1nc(C)no1` (stereo not drawn), with 8.8%; and `COc1ccc(-c2cn(CCn3c(C)cc(C)nc3=O)nn2)cn1`, with 6.05%.
As to `COc1ccc(C(C)NCc2c[nH]nc2C)cc1OC` (stereo not drawn), the cytotoxicity at 10 µM was -3.75%.
Next, `O=C1CCN(C(=O)NCc2ccccc2Oc2ccccc2)CCN1`: 6.03%; `NC(=O)CNC1(c2ccc(Br)cc2)CCOCC1`: -0.717%.
Consider `CC(=O)N(Cc1ncc(C)o1)C1CCN(Cc2ccc(F)c(F)c2)C1` (stereo not drawn), for which the cytotoxicity at 10 µM turned out to be 13.4%.
Next, `NC(=O)C1CCN(CCc2ccc(NCc3cscn3)cc2)CC1`: 3.69%; `CCc1nc2c(c(NC3CC3)n1)CCN(C(=O)Cc1nonc1C)CC2`: 2.8%.
Take `CS(=O)(=O)c1cccc(C(N)c2ccccc2)c1` (stereo not drawn): the cytotoxicity at 10 µM was -19.3%.
Then `CCc1nnc2n1CCN(C(=O)c1cc(Br)c[nH]1)C2`, with -7.93%; and `CC(C)N1CCC(NC(=O)NC2CCOc3ccc(Br)cc32)CC1` (stereo not drawn), with -6.64%; and `O=C(Cn1nnc(-c2ccc(F)cc2)n1)N1CCOCC(O)C1` (stereo not drawn), with 10.9%.
Then `CCn1nc(C(=O)N2CCCC2c2noc(C3CC3)n2)ccc1=O` (stereo not drawn), with 5.65%; and `O=C(NC(CO)CO)c1coc(COc2cccc(F)c2)n1`, with 12.5%.
Take `Cc1noc(C(C)C)c1C(=O)NCCCN1CCC(C)CC1`: the cytotoxicity at 10 µM was -15.9%.
Then `COc1ccc(COCC(O)CNC(=O)Cc2ccc(C)cc2)cc1` (stereo not drawn), with -5.62%; and `CNC(=O)c1ccc(CN2CCC(N(C)Cc3noc(C)n3)C2)cc1` (stereo not drawn), with 5.56%; and `CCCNc1ncc(CN2CCN(C)C(=O)C2C)cn1` (stereo not drawn), with 12.9%.
For the compound `Cc1nc(C)n(C2CCCN(C(=O)c3csc(C)n3)C2)n1` (stereo not drawn), the cytotoxicity at 10 µM is -18.7%.
Then `Cc1ccc(CN(C(=O)NC2CCS(=O)(=O)C2)C2CC2)o1` (stereo not drawn), with -155%; and `Cn1ncc2c1CN(Cc1cccnc1)CC2COCC1CC1` (stereo not drawn), with -10.7%.
Next, `CC[C@H](C)Nc1nccc(-c2cnc3sc(C)c(C)n3c2=O)n1`: 11.1%; `CC(=O)NCC(=O)N1CCOC(c2cccc(N)n2)C1` (stereo not drawn): -4.68%.
Next, `Cc1nc(CNc2ncc(Br)cn2)n[nH]1`: -3.47%; `c1cncc(COCc2nnc3n2CCN(CC2CC2)C3)c1`: -3.03%.
For the compound `CCc1ncnc2c1CCN(C(=O)c1cccn1C)CC2`, the cytotoxicity at 10 µM was -73.5%.
As to `CCC(=O)NC(c1ccc(C)cc1)c1cccc(S(C)(=O)=O)c1` (stereo not drawn), the cytotoxicity at 10 µM is -7.62%.
Next, `CSc1cccc(NC(=O)CCC(=O)Nc2nccs2)c1`: -5.05%; `COc1ccc(C(NCc2cccc(C#N)c2)C(C)C)cc1` (stereo not drawn): 17%; `Cc1nn2c(NCC(=O)NC3CC3)cc(-c3ccccc3)nc2c1C`: -5.1%.
Next, `Cc1ccc(O[C@@H]2C[C@H]3CN(Cc4nccn4C)CCN3C2)cc1`: 3.39%.
Take `Cn1ccnc1C1CCCN(C(=O)c2ccncc2F)C1` (stereo not drawn): the cytotoxicity at 10 µM amounted to 3.18%.
With `CN1CCN(C(=O)c2n[nH]c3c2CN(Cc2nccs2)CC3)CC1`, the cytotoxicity at 10 µM was -144%.
Consider `CCc1cc(CN(C)Cc2nc(-c3ccc(OC)cc3F)oc2C)on1`, for which the cytotoxicity at 10 µM is -3.4%.
Next, `Cc1cc(C)c2c(N3CCN(CCN4CCOCC4)CC3)ncnc2n1`: 3.04%; `COc1cccc(-c2ncc(CN3CCOCC(O)C3)s2)c1` (stereo not drawn): -7.19%; `Brc1csc(-c2noc(C3COCCO3)n2)c1` (stereo not drawn): -1.92%.
Then `CC(C)C(C)NC(=O)Nc1cccc(OCC#N)c1` (stereo not drawn), with -1.13%; and `CC(C)n1cnnc1C1CCCN(S(=O)(=O)CC2CCCC2)C1` (stereo not drawn), with -11.7%.
Next, `C[C@H](N)Cn1nc(-c2cccs2)oc1=O`: -1.94%.
